From PubChem BioAssay
Many of the other results were omitted from the sample, so hits are more common in it than they were.
Dynein transport = dynein cargo transport inhibition. z-score, hits read low. 3617.4 mouse cells, GR-EGFP nuclear translocation imaging; test concentration mostly 20 µM; stimulated with dexamethasone, 1 µM; stronger effect = lower value. hit rate 0.47% among 220,000. AID 1381;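 active = plate z-score of nuclear minus cytoplasmic receptor signal below a set negative limit, without overly bright fluorescence or cell loss, cut at about -3.5 in these data, passing the limit was not always enough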;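 note: z-score of nuclear minus cytoplasmic ring GR-EGFP intensity difference per well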
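Buffer or medium: tet-free, stripped-serum medium; reagent: dexamethasone at 1.0 µM final, 30 min; incubation: 48 h induction, 1 h compound, 30 min dex at 37 °C; measured by: formaldehyde fixation, Hoechst nuclear stain, 10x automated fluorescence imaging; read-out: nuclear-to-cytoplasmic GR-EGFP distribution per well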
CHOP UPR activ = activators of apoptotic arm of unfolded protein response (CHOP); CHO-CHOP luciferase reporter, UPR activation, luminescence; percent of tunicamycin response over DMSO baseline; activation, % at 10 µM; hit rate 0.34% among 330,000;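 active = at 10 µM dose, activation of 40% or more, normalized to positive control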;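 note: 100% = tunicamycin at 10 µg/mL and 0% = DMSO alone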
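measured by = luciferase luminescence | assay system = CHO-CHOP cells, stable luciferase reporter of PERK-eIF2a-CHOP signalling | amount = 500 reporter cells seeded per well | timing = 6 h compound exposure at 37 °C after overnight seeding | controls = positive tunicamycin 10 µg/mL, negative DMSO alone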
Lmaj promast = reduces viability of Leishmania major promastigotes. hit rate 9% among 200,000. inhibition, % at 10 µM. AID 1063. resazurin fluorescence viability; in the data active = inhibition above about 50%;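 note: promastigotes grown with compound for 44 hours at 28 °C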
CHOP inh = inhibitors of CHOP induction in ER stress response | CHO-K1 CHOP-promoter luciferase, tunicamycin-induced, 15-18 h | inhibition, % at 10 µM | hit rate 3.8% among 220,000;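 active = compounds that reduced the stress-induced luciferase reporter signal by more than about 70% of percent inhibition, limit read from the data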;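 note: 0% = tunicamycin plus vehicle and 100% = wells without tunicamycin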
XBP1 UPR activ = activators of adaptive arm of unfolded protein response (XBP1). CHO-XBP1 luciferase reporter, IRE1-XBP1 UPR activation, luminescence; percent of tunicamycin response, DMSO as zero. activation, % at 20 µM. hit rate 0.33% among 330,000;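 active = versus positive control, 20 µM dose yields 30% or more activation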;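 note: 100% = tunicamycin at 10 µg/mL and 0% = DMSO only wells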
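Material – CHO cell line with stable XBP1 luciferase reporter · Buffer or medium – F12 plus 10% FBS · Compound – single point, 20 µM final compound, 1% DMSO · Schedule – 16-18 h cell attachment at 37 °C, then 6 h compound exposure · Signal – Steady-Glo luminescence read · Benchmarks – high control tunicamycin 10 µg/mL final, low control DMSO vehicle only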
T cruzi repl = blocks replication of Trypanosoma cruzi; T. cruzi beta-gal in NIH3T3, luminescence, 90 h; inhibition, % (test concentration not listed); hit rate 1.4% among 300,000;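 active = mean inhibition across valid replicates above about 55%, limit read from the data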;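 note: signal also drops with host cell toxicity which is not excluded here; 0% = plate median of DMSO wells and 100% = zero luminescence signal; higher percent means less beta-gal luminescence so fewer parasites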
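System: NIH/3T3 fibroblasts plus reporter T. cruzi. Medium: DMEM plus 2% FBS. Probe or stimulus: 5000 reporter trypomastigotes per well. Compound: single 50 nL compound addition per well in DMSO. Incubation: co-culture of at least 90 h after 3 h attachment. Detection: GalScreen β-gal luminescence, detergent lysis, 60 min. Evaluation: parasite load inhibition, %.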
Numbers without * were called inactive; . = no result shown.

SMILES | Dynein transport | CHOP UPR activ | Lmaj promast | CHOP inh | XBP1 UPR activ | T cruzi repl
CN(C)CCCNC(=O)/C(=C\c1ccc(-c2cccc([N+](=O)[O-])c2)o1)NC(=O)c1ccccc1 | 0.013 | 1 | 0 | 30 | -1 | 2
Cc1c(Cl)cccc1NC(=O)CCN1CCC(C(N)=O)CC1 | . | 5 | . | . | -3 | -18
Cc1ccc(C(=O)OCC(=O)Nc2cc(F)ccc2F)cc1NC(=O)c1ccco1 | 0.17 | 14 | 88* | 12 | -2 | 4
CCOCCCNS(=O)(=O)c1ccc(NC(=O)c2ccc([N+](=O)[O-])cc2Cl)cc1 | -0.19 | 0 | 74* | -6 | -2 | 25
Nc1nc(-c2ccccc2)nn1C(=O)Cc1ccccc1 | 0.32 | -2 | -5 | -6 | -1 | -1
Cc1cccc([N+](=O)[O-])c1NC(=O)CSc1nnc2ccccn12 | . | 1 | . | . | -2 | .
COc1ccc(OC)c(NC(=S)N2CCN(C/C=C/c3ccccc3)CC2)c1 | 0.92 | 0 | 29 | -7 | -3 | -7
O=C(CCN=C1NS(=O)(=O)c2ccccc21)OCc1nnc(-c2ccccc2)o1 | . | 4 | . | . | 5 | -15
Cc1ccnc(NC(=O)C2CCN(S(=O)(=O)c3cccc4nonc34)CC2)c1 | 3.2 | -2 | 99* | 48 | -4 | 3
CCc1ccc(Nc2ncc3c(n2)CC(c2ccc(OC)cc2)CC3=O)cc1 (configuration not stated) | -0.21 | 1 | 8 | 50 | -1 | 22
Cc1nn(-c2ccccc2)c2c1C(c1ccccc1)C(C#N)=C(N)O2 (configuration not stated) | -1.5 | -3 | 3 | 13 | -1 | -7
COc1ccccc1N1CCN(C(=O)c2cc(-c3ccc(F)cc3)[nH]c2C)CC1 | . | -2 | . | . | -6 | -3
COc1ccc(S(=O)(=O)N(CC(C)C)CC(C)C)c2cccnc12 | 2.1 | 0 | 72* | 17 | 3 | -4
CCOC(=O)N1CCC(N2CCCC(CO)(Cc3cccc(OC)c3)C2)CC1 (configuration not stated) | -0.94 | 2 | 87* | -2 | 1 | 17
Cc1ccc(NP(=O)(c2ccc(N(C)C)cc2NC(=O)c2cccs2)N2CCOCC2)cc1 (configuration not stated) | 0.086 | 2 | 46 | 4 | -1 | 57*
COc1ccc(NS(=O)(=O)c2ccc(C)c(C(=O)NCC(c3ccco3)N(C)C)c2)cc1 (configuration not stated) | . | -1 | . | . | 0 | 9
CCNc1nc(SCCOc2ccc(Cl)cc2Cl)nc(N(C)C)n1 | 0.34 | . | 56* | 91* | . | 31
COc1ccc(C(=O)C2CCCN(C/C=C/c3ccccc3OC)C2)c(OC)c1 (configuration not stated) | -0.36 | -3 | 50* | 15 | 0 | 35
CC(C)N(C(=O)[C@H]1C[C@H](CC(=O)NCCC2=CCCCC2)C(=O)N2CCc3c([nH]c4ccc(Cl)cc34)[C@]12C)C(C)C | . | 4 | . | . | 18 | .
CCc1c(C)c2cc(Cl)c(O)c(CN3CCCC3)c2oc1=O | . | -1 | . | . | -3 | -5
Cc1ccc(NC(=O)Nc2ccc3c(c2)N(C)C(=O)CS3)cc1C | 1.3 | 3 | 14 | 73* | -2 | 10
O=C(c1ccc([N+](=O)[O-])s1)N1CCc2ccccc2C1 | 1.4 | 0 | 94* | -11 | -1 | 84*
CCn1c2ccccc2c2cc(NC(=O)CSc3nnc(-c4ccc(OC)c(OC)c4)n3N)ccc21 | -1.2 | 2 | 95* | 42 | 2 | 21
CCOC(=O)N1CCN(C(=O)CC(C(=O)N2CCc3ccccc32)n2ccnc2)CC1 (configuration not stated) | -0.41 | 0 | 83* | -21 | -2 | 63*
O=C(NCCCc1ccc(F)cc1)C1CCC(=O)N(CCN2CCOCC2)C1 (configuration not stated) | . | 0 | . | . | -3 | -7
CC(C)NC(=O)Nc1ccc2c(c1)C(=O)N([C@H](C)CO)C[C@H](C)[C@@H](CN(C)S(C)(=O)=O)O2 | . | 2 | . | . | -1 | .
